# Data from ChEMBL document CHEMBL1649117, “GRL-02031, a novel nonpeptidic protease inhibitor (PI) containing a stereochemically defined fused cyclopentanyltetrahydrofuran potent against multi-PI-resistant human immunodeficiency virus type 1 in vitro” (Antimicrob Agents Chemother, 2009).
# Legend:
# [1] = test system: Human immunodeficiency virus 1; assay: Ratio of EC50 for indinavir to compound against HIV1 NL4-3 harboring I84V mutation in protease encoding region infected in human […] cells; format: functional
# [2] = test system: Human immunodeficiency virus 1; assay: Ratio of EC50 for ritonavir to compound against HIV1 NL4-3 harboring I85V mutation in protease encoding region infected in human […] cells; format: functional
# [3] = test system: Human immunodeficiency virus 1; assay: Ratio of EC50 for ritonavir to compound against HIV1 NL4-3 harboring V82I/I85V mutation in protease encoding region infected in human […] cells; format: functional
# [4] = test system: Human immunodeficiency virus 1; assay: Ratio of EC50 for ritonavir to compound against HIV1 NL4-3 harboring I84V/I85V mutation in protease encoding region infected in human […] cells; format: functional
# [5] = test system: Human immunodeficiency virus 1; assay: Antiviral activity against HIV1 NL4-3 harboring I47V mutation in protease encoding region infected in human […] cells assessed as inhibition of p24 Gag protein production by ELISA; format: functional, organism-based; settings: Human immunodeficiency virus 1, NL4-3
# In short: (§1)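 Protease PCR fragments (ApaI/SmaI) were cloned into pHIV-1NLSma, and virions were harvested from transfected 293T cells over 48 h. MT-4 target cells (10^5/ml) were infected with 100 TCID50s, with or without drug, at 37°C. Day-7 supernatant p24 Gag was read by chemiluminescent enzyme immunoassay.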
# [6] = test system: Human immunodeficiency virus 1; assay: Antiviral activity against HIV1 NL4-3 harboring I85V mutation in protease encoding region infected in human […] cells assessed as inhibition of p24 Gag protein production by ELISA; format: functional, organism-based; settings: Human immunodeficiency virus 1, NL4-3; in short: as §1
# [7] = test system: Human immunodeficiency virus 1; assay: Antiviral activity against HIV1 NL4-3 harboring I84V/I85V mutation in protease encoding region infected in human […] cells assessed as inhibition of p24 Gag protein production by ELISA; format: functional, organism-based; settings: Human immunodeficiency virus 1, NL4-3; in short: as §1
# [8] = test system: Human immunodeficiency virus 1; assay: Antiviral activity against HIV1 NL4-3 harboring L10F/I47V/V82I/I85V mutation in protease encoding region infected in human […] cells assessed as inhibition of p24 Gag protein production by ELISA; format: functional, organism-based; settings: Human immunodeficiency virus 1, NL4-3; in short: as §1
# [9] = test system: Human immunodeficiency virus 1; assay: Antiviral activity against HIV1 NL4-3 harboring L10F/M46I/I47V/V82I/I85V mutation in protease encoding region infected in human […] cells assessed as inhibition of p24 Gag protein production by ELISA; format: functional, organism-based; settings: Human immunodeficiency virus 1, NL4-3; in short: as §1
# [10] = test system: Human immunodeficiency virus 1; assay: Antiviral activity against HIV1 NL4-3 harboring D30N mutation in protease encoding region infected in human […] cells assessed as inhibition of p24 Gag protein production by ELISA; format: functional, organism-based; settings: Human immunodeficiency virus 1, NL4-3; in short: as §1
# [11] = test system: Human immunodeficiency virus 1; assay: Antiviral activity against HIV1 NL4-3 harboring I50V mutation in protease encoding region infected in human […] cells assessed as inhibition of p24 Gag protein production by ELISA; format: functional, organism-based; settings: Human immunodeficiency virus 1, NL4-3; in short: as §1
# [12] = test system: Human immunodeficiency virus 1; assay: Ratio of EC50 for HIV1 NL4-3 harboring L10F mutation in protease encoding region infected in human […] cells to EC50 for HIV1 NL4-3 infected in human MT4 cells; format: functional
# [13] = test system: Human immunodeficiency virus 1; assay: Ratio of EC50 for HIV1 NL4-3 harboring M46I mutation in protease encoding region infected in human […] cells to EC50 for HIV1 NL4-3 infected in human MT4 cells; format: functional
# [14] = test system: Human immunodeficiency virus 1; assay: Ratio of EC50 for HIV1 NL4-3 harboring Q58E mutation in protease encoding region infected in human […] cells to EC50 for HIV1 NL4-3 infected in human MT4 cells; format: functional
# [15] = test system: Human immunodeficiency virus 1; assay: Ratio of EC50 for HIV1 NL4-3 harboring V82I/I85V mutation in protease encoding region infected in human […] cells to EC50 for HIV1 NL4-3 infected in human MT4 cells; format: functional
# [16] = test system: Human immunodeficiency virus 1; assay: Ratio of EC50 for HIV1 NL4-3 harboring L10F/M46I/I47V/V82I/I85V mutation in protease encoding region infected in human […] cells to EC50 for HIV1 NL4-3 infected in human MT4 cells; format: functional
# [17] = test system: Human immunodeficiency virus 1; assay: Ratio of EC50 for HIV1 NL4-3 harboring G48V mutation in protease encoding region infected in human […] cells to EC50 for HIV1 NL4-3 infected in human MT4 cells; format: functional
# [18] = test system: Human immunodeficiency virus 1; assay: Ratio of EC50 for HIV1 NL4-3 harboring I50V mutation in protease encoding region infected in human […] cells to EC50 for HIV1 NL4-3 infected in human MT4 cells; format: functional
# [19] = test system: Human immunodeficiency virus 1; assay: Ratio of EC50 for amprenavir to compound against HIV1 NL4-3 harboring L10F mutation in protease encoding region infected in human […] cells; format: functional
# [20] = test system: Human immunodeficiency virus 1; assay: Ratio of EC50 for amprenavir to compound against HIV1 NL4-3 harboring Q58E mutation in protease encoding region infected in human […] cells; format: functional
smiles,measurement,setting,value
COc1ccc(S(=O)(=O)N(C[C@@H]2CCC(=O)N2)C[C@@H](O)[C@H](Cc2ccccc2)NC(=O)O[C@@H]2C[C@@H]3CCO[C@@H]3C2)cc1,Ratio EC50,[1],2.2
same,Ratio EC50,[2],2.1
same,Ratio EC50,[3],1.6
same,Ratio EC50,[4],14.8
same,EC50,[5],37 nM
same,EC50,[6],24 nM
same,EC50,[7],97 nM
same,EC50,[8],430 nM
same,EC50,[9],> 1000 nM
same,EC50,[10],20 nM
same,EC50,[11],15 nM
same,Ratio EC50,[12],1.6
same,Ratio EC50,[13],1.2
same,Ratio EC50,[14],1.4
same,Ratio EC50,[15],1.5
same,Ratio EC50,[16],>43
same,Ratio EC50,[17],1.7
same,Ratio EC50,[18],0.7
same,Ratio EC50,[19],1.4
same,Ratio EC50,[20],1
